Measured values published in ChEMBL document CHEMBL4385623, “Advances in the structural studies of antibiotic potentiators against Escherichia coli” (2019).
Values after ≈ are worked out from the molar mass of the structure shown. Active and inactive are the calls of the source. The rule behind the calls is not given here. Peptide text beside a SMILES is read from it. * marks the point of attachment. βNA = c1ccc2cc(N*)ccc2c1

Legend:
Escherichia coli [1] = test: Potency index, ratio of potentiation of clarithromycin-induced antibacterial activity of PAbetaN to potentiation of clarithromycin-induced antibacterial activity of test compound against Escherichia coli ATCC 25922 assessed as fold reduction in clarithromycin MIC at 12.5 uM incubated for 24 hrs by spectrophotometric based assay; assay type: functional
[2] = test system: Escherichia coli ATCC 25922; test: Inhibition of AcrAB-TolC efflux pump in Escherichia coli ATCC 25922 assessed as inhibition of Hoechst 33342 efflux at 1.56 to 12.5 ug/ml pre-incubated for 5 mins followed by glucose addition by Hoechst 33342 staining based fluorescence assay
Outline: (§1)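 Overnight cells washed and resuspended in PBS + 1 mM MgCl2 to OD600 1.0. Energy depleted with 3.13 μM CCCP for 20 min at 37 °C. Loaded with 10 μM Hoechst 33342 for 20 min, then mixed with compound (1/32–¼ MIC, DMSO vehicle) and preincubated 5 min at 37 °C. Efflux started with 50 mM glucose. Fluorescence (ex 355/em 460 nm) read each minute for 40 min at 37 °C.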

Escherichia coli [3] = test: Induction of outer membrane permeabilization in Escherichia coli ATCC 25922 assessed as increase in NPN uptake at 1.56 to 12.5 ug/ml incubated for 10 mins by fluorescence assay; assay type: functional, organism-based
Outline: (§2)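 Log-phase cells grown in CAMH, washed, and resuspended in PBS to OD600 1.0. NPN added at 10 μM final for 10 min at room temperature. Compound (1/32–¼ MIC, DMSO vehicle) added, four replicates, then 10 min in the dark at room temperature. Fluorescence read at ex 350/em 420 nm. The 10-min average, minus vehicle wells, is the corrected value.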

Escherichia coli [4] = test: Induction of outer membrane permeabilization in Escherichia coli ATCC 25922 assessed as increase in propidium iodide uptake at 1.56 to 12.5 ug/ml by propidium iodide staining based flow cytometric analysis; assay type: functional, organism-based
Outline: (§3)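 Flow cytometry. Log-phase cells grown in CAMH and diluted in PBS to 4 × 10^6 CFU/ml. Compound added at 1/32–¼ MIC (DMSO vehicle controls), in triplicate. Propidium iodide added at 50 μM final; 1 h in the dark at room temperature. Excitation 488 nm, emission 620/30 nm, 30,000 cells per sample. Result is percent PI-positive cells.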

Escherichia coli [5] = test: Induction of inner membrane permeabilization in Escherichia coli ATCC 25922 assessed as increase in propidium iodide uptake at 1.56 to 12.5 ug/ml by PI staining based flow cytometric analysis; assay type: functional, organism-based; outline: as §3
Escherichia coli [6] = test: Antibacterial activity against Escherichia coli ATCC 25922 incubated for 24 hrs by spectrophotometric based assay; assay type: functional; conditions: ATCC 25922, 24 h
Outline: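 Intrinsic MIC by broth microdilution. Log-phase cells at 5 × 10^5 CFU/ml in cation-adjusted Mueller-Hinton broth with two-fold serial dilutions of test compound. Aerobic incubation 24 h at 37 °C, then OD600 read. MIC is the lowest concentration giving ≥90% growth inhibition versus drug-free controls.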

Escherichia coli [7] = test: Disruption of membrane potential in Escherichia coli ATCC 25922 at 12.5 ug/ml incubated fro 30 mins by DiOC2 probe based flow cytometric analysis; assay type: functional, organism-based
Outline: (§4)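 Log-phase cells grown in CAMH, diluted in PBS to 2 × 10^6 CFU/ml, and treated with compound at ¼ MIC. Controls were DMSO vehicle and 2 μg/ml CCCP, with 0.2% DMSO in all tubes, in triplicate. DiOC2 added at 30 μM; 30 min in the dark at room temperature. Flow cytometry at 488 nm excitation, 10,000 cells. Red (620/30) to green (525/20) fluorescence ratio reported.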

Escherichia coli [8] = test: Potentiation of clarithromycin-induced antibacterial activity against Escherichia coli ATCC 25922 assessed as fold reduction in clarithromycin MIC at 12.5 ug/ml incubated for 24 hrs by spectrophotometric based assay
[9] = test system: Escherichia coli ATCC 25922; test: Inhibition of AcrAB-TolC efflux pump in Escherichia coli ATCC 25922 assessed as inhibition of Hoechst 33342 efflux at 3.13 to 25 ug/ml pre-incubated for 5 mins followed by glucose addition by Hoechst 33342 staining based fluorescence assay; outline: as §1
Escherichia coli [10] = test: Induction of outer membrane permeabilization in Escherichia coli ATCC 25922 assessed as increase in NPN uptake at 3.13 to 25 ug/ml incubated for 10 mins by fluorescence assay; assay type: functional, organism-based; outline: as §2
Escherichia coli [11] = test: Induction of outer membrane permeabilization in Escherichia coli ATCC 25922 assessed as increase in propidium iodide uptake at 3.13 to 25 ug/ml by PI staining based flow cytometric analysis; assay type: functional, organism-based; outline: as §3
Escherichia coli [12] = test: Induction of inner membrane permeabilization in Escherichia coli ATCC 25922 assessed as increase in propidium iodide uptake at 3.13 to 25 ug/ml by PI staining based flow cytometric analysis; assay type: functional, organism-based; outline: as §3
Escherichia coli [13] = test: Disruption of membrane potential in Escherichia coli ATCC 25922 at 25 ug/ml incubated fro 30 mins by DiOC2 probe based flow cytometric analysis; assay type: functional, organism-based; outline: as §4
Escherichia coli [14] = test: Increase in membrane potential in Escherichia coli ATCC 25922 at 25 ug/ml incubated fro 30 mins by DiOC2 probe based flow cytometric analysis; assay type: functional, organism-based; outline: as §4

| SMILES | MIC (Escherichia coli [6]) | fold change (FC) (Escherichia coli [8]) | further results |
| --- | --- | --- | --- |
| NCCC[C@H](N)CNC(=O)CC(CCc1ccccc1)CCc1ccccc1 | 50 µg/mL (≈ 131 µM) | 512 | Ratio (Escherichia coli [1]): 128; inhibition [2]: Dose-dependent effect; Activity (Escherichia coli [3]): Dose-dependent effect; Activity (Escherichia coli [4]): Active; Activity (Escherichia coli [5]): Active; Activity (Escherichia coli [7]): inactive |
| CN(C)CCC[C@H](N)CNC(=O)C(CCc1ccccc1)CCc1ccccc1 | 200 µg/mL (≈ 506 µM) | 2 | – |
| NCCC[C@H](N)CNC(=O)C(c1ccccc1)c1ccccc1 | > 200 µg/mL | 2 | – |
| NCCC[C@H](N)CNC(=O)CC(Cc1ccccc1)Cc1ccccc1 | 200 µg/mL (≈ 566 µM) | 16 | – |
| NCC[C@H](N)CNC(=O)C(CCc1ccccc1)CCc1ccccc1 | 100 µg/mL (≈ 283 µM) | 2 | – |
| CN[C@@H](CCCN)CNC(=O)C(CCc1ccccc1)CCc1ccccc1 | > 200 µg/mL | 1 | – |
| NCCC[C@H](N)CNCC(CCc1ccccc1)CCc1ccccc1 | 100 µg/mL (≈ 283 µM) | 128 | Ratio (Escherichia coli [1]): 32; inhibition [9]: Dose-dependent effect; Activity (Escherichia coli [10]): Dose-dependent effect; Activity (Escherichia coli [11]): Active; Activity (Escherichia coli [12]): Active; Activity (Escherichia coli [13]): inactive; Activity (Escherichia coli [14]): Active |
| NCCC[C@H](N)CNC(=O)CC(c1ccccc1)c1ccccc1 | > 200 µg/mL | 1 | – |
| NCCC[C@H](N)CNC(=O)C(CCc1ccccc1)CCc1ccccc1 | 50 µg/mL (≈ 136 µM) | 16 | – |
| NCC[C@H](N)CCNCC(CCc1ccccc1)CCc1ccccc1 | 50 µg/mL (≈ 141 µM) | 64 | – |
| N=C(N)NCCC[C@H](NC(=O)[C@@H](N)Cc1ccccc1)C(=O)Nc1ccc2ccccc2c1 [PABETAN] (H-Phe-Arg-βNA) | > 200 µg/mL | 4 | – |
| CNCCC[C@H](N)CNC(=O)C(CCc1ccccc1)CCc1ccccc1 | 50 µg/mL (≈ 131 µM) | 2 | – |
| NNCCC[C@H](N)CNC(=O)C(CCc1ccccc1)CCc1ccccc1 | 200 µg/mL (≈ 523 µM) | 1 | – |
| CN(C)[C@@H](CCCN)CNC(=O)C(CCc1ccccc1)CCc1ccccc1 | 100 µg/mL (≈ 253 µM) | 2 | – |
| N=C(N)NCCC[C@H](N)CNC(=O)C(CCc1ccccc1)CCc1ccccc1 | > 200 µg/mL | 4 | – |
| NCCC[C@H](N)C(=O)NC(CCc1ccccc1)CCc1ccccc1 | > 100 µg/mL | 4 | – |
| NC[C@@H](N)CCCNCC(CCc1ccccc1)CCc1ccccc1 | 100 µg/mL (≈ 283 µM) | 32 | – |
| NC[C@@H](N)CCCNC(=O)C(CCc1ccccc1)CCc1ccccc1 | 100 µg/mL (≈ 272 µM) | 32 | – |
| NCC[C@H](N)CCNC(=O)C(CCc1ccccc1)CCc1ccccc1 | 200 µg/mL (≈ 544 µM) | 16 | – |
| NCCC[C@H](N)CNC(=O)CCc1ccccc1 | > 200 µg/mL | 1 | – |
| NCCC[C@H](N)CNC(=O)C(Cc1ccccc1)Cc1ccccc1 | > 200 µg/mL | 1 | – |
| NCCC[C@@H](N)CNC(=O)C(CCc1ccccc1)CCc1ccccc1 | 50 µg/mL (≈ 136 µM) | 16 | – |
| NCCC[C@H](N)CNC(=O)CCCc1ccccc1 | > 200 µg/mL | 1 | – |
| CN(C[C@@H](N)CCCN)C(=O)C(CCc1ccccc1)CCc1ccccc1 | > 200 µg/mL | 1 | – |
| NC[C@H](N)CNC(=O)C(CCc1ccccc1)CCc1ccccc1 | 200 µg/mL (≈ 589 µM) | 16 | – |
